The text below walks through data of ChEMBL document CHEMBL1124703, “Analogues of carbamyl aspartate as inhibitors of dihydroorotase: preparation of boronic acid transition-state analogues and a zinc chelator carbamylhomocysteine” (J Med Chem, 1990).

Assay [1] addresses Multifunctional protein CAD (Homo sapiens, UniProt P27708). Put plainly: Inhibitory activity against Dihydroorotase (DHO) at pH 6.0. More on the design: species or system Cricetulus griseus.
Assay [2] concerns L1210. Put plainly: Uptake in L1210 cells at a concentration of 210 uM after 24 hr. As to conditions: Mus musculus, L1210, 24 h.
Assay [3] relates to L1210. Put plainly: Inhibitory activity against murine L1210 cell growth at a concentration of 250 uM after 0h. The class given is functional, Mus musculus. In outline: (§1)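 Murine L1210 cells kept in DMEM with 10% FCS and L-glutamine and harvested in log phase. About 1×10^5 cells/mL held 24 h in depleted medium before drug or DMSO vehicle was added. Trypan blue-excluding cells counted by hemacytometer at 0, 24 and 48 h. Three flasks per concentration and six controls; reported as % survival versus control.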

For assay [4], the system named is L1210. Put plainly: Inhibitory activity against murine L1210 cell growth at a concentration of 250 uM after 24 hr. The class given is functional, Mus musculus. In outline: as §1
The subject of assay [5] is L1210. Put plainly: Inhibitory activity against murine L1210 cell growth at a concentration of 250 uM after 8 hr. The class given is functional, Mus musculus.
Assay [6] has as its system L1210. Put plainly: Inhibitory activity against murine L1210 cell growth at a concentration of 100 uM after 0h. The class given is functional, Mus musculus. In outline: as §1
For assay [7], the system named is L1210. Put plainly: Inhibitory activity against murine L1210 cell growth at a concentration of 100 uM after 24 hr. In kind it is functional, Mus musculus. An outline of the steps:
as §1

The test system of assay [8] is L1210. Put plainly: Inhibitory activity against murine L1210 cell growth at a concentration of 100 uM after 48 hr.

Chain of Multifunctional protein CAD (P27708 whole entry): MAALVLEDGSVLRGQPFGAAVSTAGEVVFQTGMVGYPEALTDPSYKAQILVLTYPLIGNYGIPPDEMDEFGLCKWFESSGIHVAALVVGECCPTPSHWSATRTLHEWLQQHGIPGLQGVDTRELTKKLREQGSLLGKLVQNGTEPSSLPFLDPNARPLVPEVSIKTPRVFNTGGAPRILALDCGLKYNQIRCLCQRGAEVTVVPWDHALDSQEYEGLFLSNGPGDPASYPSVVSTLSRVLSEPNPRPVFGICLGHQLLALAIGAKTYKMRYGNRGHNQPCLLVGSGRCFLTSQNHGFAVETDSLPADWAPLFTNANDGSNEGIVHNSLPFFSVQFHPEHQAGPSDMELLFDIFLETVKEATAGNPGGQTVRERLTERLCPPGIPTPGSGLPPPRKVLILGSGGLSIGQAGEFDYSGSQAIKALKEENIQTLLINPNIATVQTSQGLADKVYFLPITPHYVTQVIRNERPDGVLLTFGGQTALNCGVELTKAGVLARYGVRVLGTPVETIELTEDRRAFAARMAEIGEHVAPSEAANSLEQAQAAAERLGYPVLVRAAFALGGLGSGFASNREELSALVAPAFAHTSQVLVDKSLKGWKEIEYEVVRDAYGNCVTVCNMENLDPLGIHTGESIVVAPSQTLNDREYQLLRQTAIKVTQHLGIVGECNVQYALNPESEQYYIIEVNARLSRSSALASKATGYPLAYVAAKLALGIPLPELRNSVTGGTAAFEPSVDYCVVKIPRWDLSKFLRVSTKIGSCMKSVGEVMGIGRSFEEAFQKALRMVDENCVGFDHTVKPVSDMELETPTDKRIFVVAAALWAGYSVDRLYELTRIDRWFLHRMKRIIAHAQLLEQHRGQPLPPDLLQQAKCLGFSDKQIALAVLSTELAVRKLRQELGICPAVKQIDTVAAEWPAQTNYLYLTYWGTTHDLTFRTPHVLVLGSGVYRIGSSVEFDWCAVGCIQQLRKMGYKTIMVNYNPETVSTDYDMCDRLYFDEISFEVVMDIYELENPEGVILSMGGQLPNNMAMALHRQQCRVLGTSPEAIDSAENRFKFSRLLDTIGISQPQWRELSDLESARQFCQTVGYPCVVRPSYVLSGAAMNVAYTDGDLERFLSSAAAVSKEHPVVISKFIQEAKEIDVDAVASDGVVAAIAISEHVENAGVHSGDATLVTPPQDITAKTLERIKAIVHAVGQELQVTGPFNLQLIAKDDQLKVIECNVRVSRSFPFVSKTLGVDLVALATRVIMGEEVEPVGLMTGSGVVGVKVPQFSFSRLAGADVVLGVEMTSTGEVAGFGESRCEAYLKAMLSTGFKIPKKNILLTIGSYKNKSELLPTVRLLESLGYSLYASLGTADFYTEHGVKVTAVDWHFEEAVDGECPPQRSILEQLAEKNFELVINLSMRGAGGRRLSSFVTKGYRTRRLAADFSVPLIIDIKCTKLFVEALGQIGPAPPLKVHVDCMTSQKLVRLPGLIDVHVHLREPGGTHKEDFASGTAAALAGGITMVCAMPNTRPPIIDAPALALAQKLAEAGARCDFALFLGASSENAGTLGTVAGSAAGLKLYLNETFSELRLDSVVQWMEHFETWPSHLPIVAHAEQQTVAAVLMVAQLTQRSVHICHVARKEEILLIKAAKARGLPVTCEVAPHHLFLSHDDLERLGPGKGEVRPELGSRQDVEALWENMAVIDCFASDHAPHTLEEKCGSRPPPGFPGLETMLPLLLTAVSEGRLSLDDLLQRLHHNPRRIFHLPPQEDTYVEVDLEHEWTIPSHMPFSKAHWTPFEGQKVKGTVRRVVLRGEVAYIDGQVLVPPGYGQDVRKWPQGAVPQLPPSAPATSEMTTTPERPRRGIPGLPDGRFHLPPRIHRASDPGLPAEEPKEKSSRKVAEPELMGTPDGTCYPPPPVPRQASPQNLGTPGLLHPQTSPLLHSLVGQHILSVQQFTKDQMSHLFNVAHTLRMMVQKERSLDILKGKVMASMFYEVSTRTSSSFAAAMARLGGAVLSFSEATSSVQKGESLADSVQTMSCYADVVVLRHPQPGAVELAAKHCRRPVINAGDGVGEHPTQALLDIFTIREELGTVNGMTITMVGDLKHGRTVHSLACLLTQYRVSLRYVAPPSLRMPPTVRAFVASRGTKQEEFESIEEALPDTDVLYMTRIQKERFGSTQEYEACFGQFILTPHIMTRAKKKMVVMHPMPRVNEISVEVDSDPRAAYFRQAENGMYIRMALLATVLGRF

In assay [1], `CCOC(=O)C(CB(O)O)NC(N)=O` (stereo not drawn) registered a Ki of 5.07 µM. In addition, the Uptake at 210 µM in assay [2] was found to be 0.09%.
Take `NC(=O)BCCNC(CC(=O)O)C(=O)O` (stereo not drawn) [BOROCARBAMYLETHYL ASPARTATE]: the Cell survival came to 114 in assay [3], 66 in assay [4] and 80 in assay [5].
On to `O=C(O)C[C@H](NC(=O)CP(=O)(O)O)C(=O)O` [PALA], for which the Cell survival in assay [6] is given as 96; in assay [7], 28; in assay [8], 22.
